Screening data from PubChem.
FN deposition inh – fibronectin deposition inhibition. AH1F fibroblasts, Alexa488-fibronectin deposition fluorescence, overnight. inhibition, % at 12.6 µM. hit rate 0.086% among 350,000;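 active = mean inhibition across replicates of 30% or more, regardless of how many single replicates reach that level; inconclusive = mean under 30% yet at least half of replicates reach 30%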;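 note: positive control wells lacked labelled fibronectin entirely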
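Test system: AH1F fibroblast monolayer depositing Alexa488-labelled fibronectin into matrix. Input: 10000 cells per well. Technique: fluorescence, ex 485 nm, em 525 nm. Buffer or medium: DMEM plus 2% serum, read in PBS. Timing: 1 h cell adhesion before compound, then overnight fibronectin incubation. Compound: single dose, pinned. Read-out basis: inhibition from reduced deposited-fibronectin fluorescence.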
HIV Env fusion – inhibitors of HIV Env-mediated cell fusion; HeLa-JRFL Env/CEM21 cell fusion, luciferase; inhibition, % at 12.3 µM; hit rate 1.1% among 360,000;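 active = mean replicate inhibition score of at least 50 and every replicate individually at or above 50; inconclusive = only one of the two criteria met; inactive = mean below 50 and not all replicates reaching 50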;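 note: 0% = plate neutral controls and 100% = maraviroc near 300 nM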
DENV2 CPE – inhibitors of DENV2 cytopathic effect; AID 651640; CPE inhibition, % at 9.99 µM; DENV2-infected cells, cytopathic effect rescue, plate reader; hit rate 1.7% among 350,000; in the data active = CPE inhibition above about 20%, passing the limit was not always enough; inconclusive = no clear call, values can overlap the other calls; tested in BHK-21 cells;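 note: 0% = median of neutral control wells and 100% = median of positive control wells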
PglD inh – inhibitors of Campylobacter jejuni PglD acetyltransferase. purified PglD enzyme, DTNB colorimetric CoA detection. inhibition, % at 12.5 µM. hit rate 0.098% among 360,000. AID 602405; in the data active = inhibition above about 16%, passing the limit was not always enough; inconclusive = no clear call, values can overlap the other calls
rRNA inh HTS – inhibits bacterial ribosomal RNA function over humanized ribosomes | E. coli WT GFP vs humanized-ribosome RFP mutants, fluorescence, 24 h; stronger effect = lower value; DMSO median 0, no signal -100 | hit rate 1.6% among 350,000 | GFP signal change (wild-type ribosome), % (no concentration beside the values);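 active = significant combined selectivity score with lowered wild-type GFP, culture density cut under 30%, mutant RFP and density less affected; inactive = any of these conditions unmet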
PGC1a acetyl inh – PGC1a acetylation modulation, inhibitor mode; U2OS PGC1a acetylation, AlphaScreen anti-acetyl-lysine; with virally co-expressed GCN5 acetyltransferase; inhibition, % at 15.6 µM; hit rate 0.17% among 350,000;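 active = every replicate shows inhibition of at least 40%; inconclusive = mean inhibition at least 40% but some replicate below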;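 note: 0% = neutral control wells and 100% = positive control wells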
* hit, by the source's call; ? = inconclusive; . = no result given; [ ] = dose if it differs, or a comment. Shown are actives, neighbours in structure and some others; about 3.5% of the full set was active somewhere.

SMILES | FN deposition inh | HIV Env fusion | DENV2 CPE | PglD inh | rRNA inh HTS | PGC1a acetyl inh
Cc1ccc(S(=O)(=O)NCC[C@H]2CC[C@@H](NC(=O)CCN3CCCCC3)[C@H](CO)O2)cc1 | 15.9 | -19.4[16.7 µM] | -1.6 | 0.7 | 0.6 | 3.5
C[C@H]1CN([C@@H](C)CO)C(=O)c2cc(-c3ccccc3F)cnc2O[C@H]1CN(C)Cc1cccc(C(=O)O)c1 | . | -33.6[16.7 µM] | 17.2 | -4.7 | 5.0 | 2.3
COc1ccccc1S(=O)(=O)N1C[C@@H](O)COC[C@@H]2O[C@H](CC(=O)O)CC[C@H]21 | 0.9 | . | -5.2 | 0.2 | 3.7 | 1.5
CO[C@H]1CN(C)C(=O)c2ccc(NC(=O)C3CCC3)cc2OC[C@@H](C)N(CC2CCCCC2)C[C@@H]1C | -6.0 | 58.4*[16.7 µM] | -1.9 | -1.3 | 3.8 | -20.6
O=C(Oc1ccc(/C=N/O)cc1)c1ccccc1Cl | 8.8 | -52.3 | 2.5 | . | -29.0* | .
Nc1ccc(Oc2ccc3nc(-c4ccccc4)c(-c4ccccc4)nc3c2)cc1 | . | . | . | 0.0 | . | 17.8
COCCNC(=O)C[C@@H]1CC[C@H]2[C@@H](COC[C@@H](O)CN2C(=O)Nc2ccccc2OC)O1 | 4.0 | . | -2.3 | -1.7 | -0.1 | -9.6
CCCNC(=O)N1CC2(CCN(C(=O)c3cccnc3)CC2)c2c([nH]c3cc(OC)ccc23)[C@H]1CO | . | -6.2[16.7 µM] | -0.8 | . | -3.6 | .
COc1cccc(-c2ccc([C@H]3[C@@H](CO)N4CCCCN(Cc5cncnc5)C[C@H]34)cc2)c1 | . | . | 38.3* | -7.3 | 1.5 | -1.4
N#C[C@@H]1[C@H](c2ccc(C#Cc3ccccc3F)cc2)[C@@H](CO)N1C(=O)C1CC1 | -5.5 | 21.7[16.7 µM] | 81.7* | -1.6 | -53.1 | -9.9
COc1cccc(OC)c1C(=O)Nc1ccc2c(c1)Cc1ccccc1-2 | 8.2 | -1.6 | 0.4 | . | -22.9* | 0.9
C[C@@H]1CCCCO[C@@H](CN(C)S(C)(=O)=O)[C@H](C)CN([C@@H](C)CO)C(=O)c2cc(NC(=O)CCCN(C)C)ccc2O1 | . | 23.5[16.7 µM] | ? | 0.8 | -0.6 | -11.9
CCc1cccc(C)c1N=Cc1c(O)c2ccccc2oc1=O | -1.2 | 13.6 | -5.6 | -0.3 | -24.1* | .
N#Cc1c(NC(=O)/C=C/c2ccco2)sc2c1CCCC2 | -59.5 | -310.3 | -12.4 | . | -11.6 | .
C[C@H]1CN([C@@H](C)CO)C(=O)CCCn2nncc2CO[C@H]1CN(C)C(=O)Nc1ccc2c(c1)OCCO2 | -0.5 | . | -0.9 | 3.3 | -0.8 | 3.5
C/C=C/c1ccccc1[C@H]1[C@@H](C#N)N(C(=O)CN2CCOCC2)[C@@H]1CO | 2.4 | . | 38.6* | . | 1.5 | -1.3
C[C@H](NC(=O)[C@@H]1[C@@H](CO)[C@@H]2Cn3c(cccc3=O)[C@H]1N2Cc1cccnc1)c1ccccc1 | . | . | -4.6 | 1.2 | -1.2 | .
COc1cccc(OC)c1Nc1nc(C)nc2c1nnn2Cc1ccccc1Cl | -3.0 | 9.0 | 60.3* | . | 7.3 | 2.9
C[C@@H]1CN([C@H](C)CO)C(=O)c2cc(NS(=O)(=O)c3ccc(Cl)cc3)ccc2O[C@@H](C)CCCCO[C@@H]1CN(C)Cc1ccc(C(F)(F)F)cc1 | -3.9 | ? | -1.5 | 3.8 | 1.4 | 3.8
CCOCC(=O)Nc1c(C(=O)Nc2ccc3c(c2)OCCO3)oc2ccccc12 | 1.0 | -65.3 | -6.5 | . | -25.0* | -15.3
O=C(C[C@@H]1CC[C@H]2[C@@H](COC[C@@H](O)CN2Cc2cc(F)ccc2F)O1)NCc1ccc(Oc2ccccc2)cc1 | -3.7 | . | -8.8 | -2.9 | -25.4 | -6.9
Fc1ccc(Nc2nc(NCc3ccco3)c3ccccc3n2)cc1 | -6.4 | 13.8 | -16.0 | 1.6 | -41.0* | .
CNC(=S)N1CCN(c2nc(-c3ccc(Cl)cc3)cs2)CC1 | 0.4 | 28.9 | -16.1 | 1.5 | -25.5* | .
COc1ccc(N2CCN(CC(=O)Nc3ccccc3C(=O)NCc3ccccc3)CC2)cc1 | 1.3 | . | 4.4 | -0.1 | -28.9* | -20.3
COc1ccc(OC)c(/C=C/C(=O)c2ccc3c(c2)OCCO3)c1 | 3.6 | -17.0 | -5.1 | -0.7 | -24.7* | 30.2
SMILES | FN deposition inh | HIV Env fusion | DENV2 CPE | PglD inh | rRNA inh HTS | PGC1a acetyl inh
COc1cccc(-c2nnc3n2N=C(C(C)(C)C)CS3)c1 | 12.7 | 111.8* | . | -2.2 | . | .
CC1CCN(C(=S)NC(=O)c2cccs2)CC1 | -2.3 | -42.4 | 8.3 | . | -21.9* | -3.1
O=C(Cn1ccc([N+](=O)[O-])n1)NCC1CCCO1 (stereo not drawn) | 3.3 | 16.1 | 26.6* | . | -6.9 | .
C[C@H](CO)N1C[C@H](C)[C@@H](CN(C)Cc2ccncc2)Oc2ccc(NC(=O)CCCCCC(=O)Nc3ccccc3N)cc2CC1=O | . | -14.7[16.7 µM] | 53.2* | -0.1 | -3.5 | 5.1
COCC#Cc1ccc([C@H]2[C@@H](CO)N3C(=O)CN(C(=O)Nc4ccccc4F)C[C@H]23)cc1 | 1.1 | . | -2.3 | . | 1.3 | -3.9
O=C(Cc1ccc([N+](=O)[O-])cc1)Nc1cccc(C(F)(F)F)c1 | -9.8 | 22.6 | -0.2 | . | -42.2 | 1.7
Cc1cc(C(=O)COc2cc(F)ccc2[N+](=O)[O-])c(C)n1C1CC1 | . | -1.1 | . | . | -29.0* | 1.9
CC1CCN(CCOCCOc2ccc(Cl)cc2Br)CC1 | . | . | 3.6 | -2.6 | -29.5* | -10.0
C[C@H]1CCCCO[C@@H](CN(C)Cc2ccc(C(F)(F)F)cc2)[C@@H](C)CN([C@@H](C)CO)C(=O)c2cc(NC(=O)Nc3ccc4c(c3)OCO4)ccc2O1 | . | 85.6*[16.7 µM] | 2.6 | 5.4 | -3.5 | -3.0
CCOC1=C2[C@@H](CN(S(=O)(=O)c3ccccc3C)[C@H]2c2ccc(Cl)cc2)[C@H]2C(=O)NC(=O)[C@H]2C1 | 2.6 | 79.0* | 13.2 | 4.0 | -36.3 | -9.1
Cc1noc(C)c1S(=O)(=O)Nc1ccc2c(c1)CC(=O)N([C@@H](C)CO)C[C@H](C)[C@H](CN(C)S(=O)(=O)c1cn(C)cn1)O2 | . | 10.1[16.7 µM] | 2.5 | -2.9 | 2.1 | 8.7
CN1C[C@@H]2C[C@@H](C3=Cc4cc(Cl)ccc4OC3)N3CCC[C@@]23C1=O | . | 7.9 | 17.8 | -5.3 | -7.7 | 24.5
C[C@H](CO)N1C[C@H](C)[C@@H](CN(C)S(=O)(=O)c2ccccc2)Oc2c(NC(=O)Nc3cccc4ccccc34)cccc2C1=O | . | -5.0[16.7 µM] | 168.4* | -1.9 | 1.2 | -15.5
O=C(NCCc1ccccc1)C1CCN(c2nc3ccccc3o2)CC1 | . | . | 1.1 | . | 5.6 | 0.4
O=C(CSc1nc2ccccc2[nH]1)Nc1cccc(S(=O)(=O)N2CCOCC2)c1 | 0.3 | 12.6 | 2.2 | 3.1 | -35.6* | -10.7
Cc1ccc(S(=O)(=O)N(C)C[C@@H]2OCCCC[C@H](C)Oc3ccc(NC(=O)Nc4ccc(C(F)(F)F)cc4)cc3C(=O)N([C@@H](C)CO)C[C@@H]2C)cc1 | -10.0 | 36.5[16.7 µM] | -11.1 | -2.0 | 4.3 | 1.9
CCCNC(=O)N1[C@H](CO)[C@@H]2c3ccccc3N(C(=O)Nc3ccccc3)C[C@@H]21 | 4.0 | . | . | . | -2.2 | 8.9
CCn1nc(Cc2cccc3ccccc23)c(C#N)c1N | 4.5 | 15.1 | -4.7 | -0.5 | -27.1* | .
